DDE Tn6 FP inh = DD(E)-Tn6 binding inhibition, primary FP screen; Fibrin DD(E) TRITC-Tn6 fluorescence polarization displacement; P02675; 370,000 compounds, 0.21% hits; inhibition, % at 8.3 µM;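 active = inhibition above a per-campaign cutoff: mean of compounds within control limits plus 3 SD, cut at about 15% in these data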
Target sequence (P02675 whole entry, looked up): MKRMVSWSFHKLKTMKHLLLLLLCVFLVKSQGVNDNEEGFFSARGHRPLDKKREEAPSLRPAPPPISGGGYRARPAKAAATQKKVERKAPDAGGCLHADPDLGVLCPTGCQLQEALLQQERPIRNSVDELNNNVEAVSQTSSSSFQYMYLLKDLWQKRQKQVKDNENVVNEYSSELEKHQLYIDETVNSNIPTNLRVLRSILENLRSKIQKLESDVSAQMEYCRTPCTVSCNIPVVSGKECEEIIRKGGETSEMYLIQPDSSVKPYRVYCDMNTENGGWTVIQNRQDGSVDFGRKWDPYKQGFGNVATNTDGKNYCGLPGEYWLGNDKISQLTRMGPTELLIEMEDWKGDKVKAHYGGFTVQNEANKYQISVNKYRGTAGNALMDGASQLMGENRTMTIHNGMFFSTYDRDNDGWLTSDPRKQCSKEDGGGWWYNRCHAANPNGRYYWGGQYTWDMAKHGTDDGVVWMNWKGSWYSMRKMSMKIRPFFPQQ
aDG glyco act = increases alpha dystroglycan glycosylation. activation, % at 10 µM. AID 624168. 360,000 compounds, 0.22% hits. Pro5-aDG cells, alpha-DG glycosylation AlphaScreen (IIH6); 0% Pro5, 100% B10-LARGE cell signal;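 active = activation of at least 8% versus controls, or a plate z-score of at least 8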;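 also: Pro5 are CHO cells carrying HIG-tagged alpha-DG that lacks glycosylation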
Tn7 DDE FP = disrupts Tn7 cyclic peptide binding to fibrin D-Dimer-E complex. P02675. FP displacement of FITC-Tn7 peptide from fibrin DD(E); 0% = median of compound wells per plate. inhibition, % at 8.3 µM. 370,000 compounds, 0.13% hits;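 active = inhibition above the mean of compounds falling within the control limits plus 3 SD of them, cut at about 14% in these data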
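Test system: human clot-derived fibrin DD(E) complex / Quantity: 2 µM final DD(E) protein / Incubation: 10 min plus 3 h, room temperature / Measured by: fluorescence polarization / Benchmarks: high control of 10 µM Aha-Tn7 peptide / Replicates: singlicate testing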
CendR NRP1 mod = NRP-1/CendR interaction modulation; O14786; FAM-RPARPAR peptide binding to NRP-1, fluorescence polarization; inhibition, % at 25 µM; 360,000 compounds, 0.85% hits; AID 602438;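 active = inhibition or corrected inhibition above about 18%, plus a signal ratio from 0.5 to 1.5, limit read from the data, passing the limit was not always enough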
A number is an active result; – = inactive; · = no result given; ! = a repeat was not active. The list is not random: actives were taken first. Their share in the collection is about 1.3%.

SMILES | DDE Tn6 FP inh | aDG glyco act | Tn7 DDE FP | CendR NRP1 mod
COC(=O)C1=C(c2cccc(OC)c2OC)C[C@@H]2CC[C@H]1N2C(=O)NCc1ccc(F)cc1 | – | – | – | 27.3
CC[N+](C)(CC)CCCOC(=O)C(O)(c1ccccc1)C1CCCCC1 (configuration not stated) | – | – | – | –
Cc1c(C(=O)Nc2ccccc2)c2cc(O)ccc2n1Cc1ccccc1 | – | – | – | –
COC(=O)C1CC(OC(C)=O)C(=O)[C@H]2C1(C)CC[C@H]1C(=O)OC(c3ccoc3)CC12C (some centres not stated) | – | · | – | ·
O=C1CC=C2C3CC4N(CCC45c4cc(O)c(O)cc4N1C25)CC3=CCBr (configuration not stated) | – | – | – | 26
OC(c1cccc(Cl)c1)(c1cccc(Cl)c1)C1CN2CCC1CC2 (configuration not stated) | – | – | – | 40.4
CC(C)C[C@H]1C(=O)N2CCC[C@H]2[C@]2(O)O[C@](NC(=O)[C@@H]3C=C4c5cccc6[nH]cc(c56)C[C@H]4N(C)C3)(C(C)C)C(=O)N12 | · | – | · | –
COc1ccc(-[n+]2c(-c3ccccc3)cc(-c3ccc(C)cc3)cc2-c2ccccc2)cc1 | – | – | – | –
Clc1ccccc1CNC1CN2CCC1CC2 (configuration not stated) | – | – | – | 25.7
COC(=O)C1=C(c2ccccc2)C[C@@H]2CC[C@H]1N2C | – | – | – | 25
Cc1ccc(C(=O)C2CN(C)CC2C(=O)c2ccc(C)cc2)cc1 (configuration not stated) | – | – | – | –
CC(C)CCP(=O)(O)O | – | · | – | ·
COc1ccc(-c2nn(CCC#N)cc2C(=O)NCc2ccccc2)cc1OC | – | – | – | –
CC(=O)Nc1ccc(OCCF)cc1 | – | – | – | 26.3
O=C(C(=O)N1CCOCC1)c1cn(Cc2ccccc2F)c2ccccc12 | – | – | – | –
COC(=O)C1=C(c2cccc(C#N)c2)C[C@@H]2CC[C@H]1N2C(=O)NC(C)C | – | – | – | 22
CC12CCCCC1N(O)CN2O (configuration not stated) | – | – | – | 23.1
CCOC(=O)c1c(N)n(CCCOC(=O)c2ccco2)c2nc3ccccc3nc12 | – | 14.4 | – | –
C=CCn1c(O)c(C(CC)=NCCC2=CCCCC2)c(=O)[nH]c1=O | – | – | – | 29.8
Cc1ccccc1-[n+]1c(-c2ccccc2)cc(-c2ccccc2)cc1-c1ccccc1 | – | – | – | –
C=CC[N+]1(C)C2CCC1CC(O)C2 (configuration not stated) | – | – | – | 21.3
CC[C@@H](CO)NC(=O)[C@@H]1C=C2c3cccc4c3c(cn4C)C[C@H]2N(C)C1 | – | – | – | 40.9
CNC(=O)OCc1n(C)cc[n+]1C | – | – | – | –
CCC(c1nnnn1C(C)(C)C)N1CCC2(CC1)C(=O)NCN2c1ccccc1 (configuration not stated) | – | – | – | 30.2
Cc1ccc(C2C(S(C)(=O)=O)=C(O)C(=O)N2c2ccccc2)cc1 (configuration not stated) (tested in a mixture with another compound) | – | – | – | –
SMILES | DDE Tn6 FP inh | aDG glyco act | Tn7 DDE FP | CendR NRP1 mod
O=C(COC(=O)c1cc(Br)cc(Br)c1O)NC12CC3CC(CC(C3)C1)C2 | – | – | – | –
c1ccc2c(NC3=NCCS3)cccc2c1 | – | – | – | 26.5
O=C(NC(C(Cl)Cl)N1CCOCC1)c1ccccc1 (configuration not stated) | – | – | – | –
CCOP(=O)(OCC)C(O)c1ccc2c(c1)OCO2 (configuration not stated) | – | – | – | –
COC(=O)C(O)(c1ccc(NC(=O)c2cccs2)c(C)c1)C(F)(F)F (configuration not stated) | – | – | – | –
N#CC1c2ccccc2-n2nncc2CN1S(=O)(=O)c1ccccc1 (configuration not stated) | – | – | – | –
O=c1ccc2cc(OC3O[C@H](CO)[C@@H](O)[C@H](O)[C@H]3O)c(O)cc2o1 (some centres not stated) | – | – | – | –
CN1C2CCC1C(C(=O)Oc1ccccc1)C(c1ccc(Cl)cc1)C2 (configuration not stated) | – | · | – | ·
C=CCN1C(=O)C2(C(C(=O)OCC)=C(N)Oc3ccccc32)c2c1c1ccccc1oc2=O (configuration not stated) | – | – | – | 43.7
Cc1c(P(=S)(c2ccccc2)c2ccccc2)[n+]2ccccc2n1C | – | – | – | 34!
Cc1ccc2c(c1)N(C(C)C(=O)N1CCC3(CC1)OCCO3)C(=O)CO2 (configuration not stated) | – | – | – | –
Cc1ccc(C2N(c3cc(C)on3)C(=O)C3CCCN32)cc1 (configuration not stated) | – | – | – | –
C=C[C@@H]1C2=CCOC(=O)C2=CO[C@H]1O[C@@H]1O[C@H](CO)[C@@H](O)[C@H](O)[C@H]1O | – | – | – | 24
CN1CC(C#N)C2(O)c3ccccc3CCC2C1 (configuration not stated) | – | – | – | –
Cc1ccc(-[n+]2c(Cc3nn(-c4ccccc4)c(C)[n+]3-c3ccc(C)cc3)nn(-c3ccccc3)c2C)cc1 | – | – | – | 26.8
CCCNC(=O)N1[C@H]2CC[C@@H]1C(C(=O)OC)=C(c1ccc(OC(F)(F)F)cc1)C2 | – | – | – | 29
Cc1[nH]c2ccccc2c1C(=O)CN1CC=C(c2ccccc2)CC1 | – | – | – | –
COc1cc2c(cc1OC)-c1c(OC)c(OC)cc3c1[C@H](C2)N(C)CC3 | – | – | – | 29.2
CCc1ccc(N2C(=O)NC(=O)/C(=C\c3cccn3CCOc3ccc(C(C)C)cc3)C2=O)cc1 | – | – | – | 36.5
Cc1ccc2c(c1)C1CN(C)CCC1N2C(=O)Nc1cccc(C(F)(F)F)c1 (configuration not stated) | – | – | – | –
O=P(O)(O)C12CC3CC(CC(C3)C1)C2 | – | – | – | –
COC(=O)C1=C(c2ccccc2OCc2ccccc2)C[C@@H]2CC[C@H]1N2C(=O)NCc1ccc(F)cc1 | – | – | – | 22.2
O=C(c1c[nH]c2ccc(S(=O)(=O)N3CCOCC3)cc2c1=O)N1CCC2(CC1)OCCO2 | – | – | – | 28
COc1cc(C)c(CN2CCN(c3ccccc3)CC2)cc1C | – | – | – | 36.0
CN1CCN(c2ccc([N+](=O)[O-])c(Sc3nncn3C)c2)CC1 | – | – | – | –
SMILES | DDE Tn6 FP inh | aDG glyco act | Tn7 DDE FP | CendR NRP1 mod
CN1CCN(c2ccc([N+](=O)[O-])c(Sc3ccccn3)c2)CC1 | – | – | – | 27.8
NC(N)=N/N=C/c1ccc(N(c2ccccc2)c2ccccc2)cc1 | – | – | – | 25
C=CCn1c(O)c(C(CC)=NCCCO)c(=O)[nH]c1=O | – | – | – | –
COC(=O)C1=C(c2ccc(S(C)(=O)=O)cc2)C[C@@H]2CC[C@H]1N2C | – | – | – | 35
O=C(Nc1ccc(Cl)cc1C(=O)c1ccccc1)c1ccccc1 | – | – | – | 25
CCn1cc(C(=O)N2CCC3(CC2)OCCO3)c(=O)c2cc(S(=O)(=O)N3CCCC3)ccc21 | – | – | – | –
COC(=O)C1=C(c2ccc(F)cc2OCc2ccccc2)C[C@@H]2CC[C@H]1N2C(=O)NCc1ccc(F)cc1 | – | – | – | –

Assay outcomes (PubChem)
